Screening data as filed in PubChem.
Compounds with a hit are over-represented: about 2.5% of the library has one in this group of screens.
DYRK1A inh: Dyrk1A (rat) kinase inhibition | ADP-Glo luminescence, NFATc1 peptide | inhibition, % at 12.5 µM | 310,000 compounds, 0.43% hits;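 also: plate controls were vehicle with enzyme for no effect and no enzyme for full effect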
dFosB act-1: enhances mouse delta FosB homodimer DNA binding. P13346. purified delta FosB, TAMRA-CDK5 oligo fluorescence polarization; percent of positive-control signal above neutral wells. activation, % at 25 µM. 340,000 compounds, 0.99% hits. AID 493131;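 active = mean activation above about 17%, with every replicate also reaching it, limit read from the data, passing the limit was not always enough; inconclusive = only one of the two conditions met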
Target sequence (P13346 whole entry, looked up): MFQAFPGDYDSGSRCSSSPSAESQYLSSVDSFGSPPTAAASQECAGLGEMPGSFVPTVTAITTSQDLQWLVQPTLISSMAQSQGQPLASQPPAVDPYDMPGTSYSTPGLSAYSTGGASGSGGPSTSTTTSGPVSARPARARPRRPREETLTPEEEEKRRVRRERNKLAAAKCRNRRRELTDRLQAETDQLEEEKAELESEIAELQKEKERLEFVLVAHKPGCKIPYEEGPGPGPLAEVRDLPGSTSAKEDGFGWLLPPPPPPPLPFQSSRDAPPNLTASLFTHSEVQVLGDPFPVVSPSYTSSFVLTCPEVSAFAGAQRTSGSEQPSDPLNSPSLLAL
NSD2 inh: NSD2 (human) methyltransferase inhibition; 310,000 compounds, 0.54% hits; inhibition, % at 12.5 µM; NSD2 peptide methylation, AlphaScreen, 120 min; AID 743445
SR-BI HDL uptake: mouse SR-BI HDL lipid transfer inhibition | Q61009 | ldlA[mSR-BI] CHO cells, DiI-HDL uptake fluorescence, 3 h | inhibition, % at 12.5 µM | 320,000 compounds, 0.96% hits;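 active = mean replicate inhibition of at least 70% and a set share of replicates each scoring 70 or more; inconclusive = meets just one of the two criteria; inactive = fails both criteria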;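 also: 0% = median of neutral control wells and 100% = median of positive control wells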
SR-BI uptake up: activators of SR-BI mediated HDL lipid uptake; CHO ldlA[mSR-BI] cells, DiI-HDL uptake fluorescence, 3 h; 100 = double the neutral-control signal; activation, % at 12.5 µM; 320,000 compounds, 0.096% hits; AID 504775;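 active = mean replicate activation of at least 60% and every replicate at or above 60%; inconclusive = mean or all-replicate condition met, but not both; inactive = mean below 60% and not all replicates reaching 60%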;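 also: 0% = median plate neutral-control signal and 100% = twice that signal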
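Test system: SR-BI-overexpressing, LDLR-lacking CHO cells; Medium: Ham's F12 with 0.5% BSA, HEPES 25 mM, pH 7.4; Schedule: 3 h, 37 °C; Technique: bottom-read fluorescence, 550/595 nm.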
CDK5 p35 inh: inhibitors of human CDK5/p35 kinase; Q00535+Q15078; Recombinant CDK5/p35, ADP-Glo luminescence, 60 min; inhibition, % at 10 µM; 330,000 compounds, 0.01% hits;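 active = highest replicate inhibition of at least 50% and at least 75% of replicates reaching 50%; inconclusive = only one of the two criteria met; inactive = both criteria failed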;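 also: plate controls were DMSO neutral control for no effect and GW8510 at 10 µM for full effect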
dFosB act-2: delta FosB (mouse) homodimer activation; shares compounds with dFosB act-1; purified delta FosB, TAMRA-CDK5 oligo fluorescence polarization; normalised: neutral wells 0, positive control 100; activation, % at 24.9 µM; 2,400 tested, under 10 active;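 active = highest replicate activation at or above 34% and every replicate reaching that threshold; inconclusive = meets only one of the two criteria; inactive = meets neither criterion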;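 also: higher polarization means more probe DNA bound by delta FosB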
Starred values were filed as active, the others as inactive; ? = inconclusive; · = not tested or not shown. Rule as the data show it, unless noted: active = inhibition above about 50%; inactive = the rest.

SMILES	DYRK1A inh	dFosB act-1	NSD2 inh	SR-BI HDL uptake	SR-BI uptake up	CDK5 p35 inh	dFosB act-2
CCOC(=O)C1CCCN(C(=O)c2ccc3sccc3c2)CC1 (stereo unspecified)	·	·	4.8	·	·	·	·
CCCCc1ccc(S(=O)(=O)NC(=O)C2(C)CCN2C(=O)C/C=C/c2ccccc2)cc1 (stereo unspecified)	·	·	12.2	·	·	·	·
O=C(Nc1cccc2ccccc12)/C(=C/c1cccc([N+](=O)[O-])c1)NC(=O)c1cccs1	-1.1	24.0*	35.5	1.4	-1.4	-0.5	-5.1
CCCCN(C(=O)CC1CCCC1)c1c(N)n(CCCC)c(=O)[nH]c1=O	-0.4	1.9	-0.7	-1.5	1.5	1.5	·
CCc1ccc(NC(=O)NNC(=O)c2cc3ccccc3cc2O)cc1	0.6	39.4*	0.2	37.8	-37.8	-0.5	4.3
CN(C)CCCN1C(=O)c2cccc3cccc(c23)C1=O	2.0	19.8*	24.2	-8.4	8.4	0.4	2.7
CC(C)(C)c1ccccc1NC(=O)Nc1nc(C(N)Cc2ccc(F)cc2)cs1 (stereo unspecified)	·	·	18.8	·	·	·	·
COc1ccc(CC(=O)Nc2cc3oc4ccccc4c3cc2OC)cc1	-4.2	-9.2	-0.6	49.7	-49.7	1.3	·
COc1ccc(CC(=O)Nc2nnc(-c3cccc([N+](=O)[O-])c3)s2)cc1	2.5	22.3*	·	-2.3	2.3	0.3	0.6
Cc1nnc2sc(-c3ccc(NC(=O)CSc4ccc(Cl)cc4)cc3)nn12	5.7	15.5	8.4	33.2	-33.2	-3.9	·
CN1CCN(C(=O)C(=O)c2cn(CC(=O)N3CCCCCC3)c3ccccc23)CC1	·	·	0.6	·	·	·	·
CCc1nc2c(OCc3ccc(C(F)(F)F)cc3)cccn2c1N(C)C(=O)C1CC1	·	·	2.9	·	·	·	·
CCOc1ccc(N2Nc3n[nH]c(N)c3N2)cc1	5.1	0.3	3.5	7.4	-7.4	-3.5	·
CCOc1ccc2[nH]c3c(=O)n(CCc4ccc(OC)cc4)cnc3c2c1	-2.7	18.3*	-1.2	6.5	26.7	0.2	-1.4
COc1cc(NC(=O)COC(=O)c2n[nH]c3ccccc23)c(C)cc1[N+](=O)[O-]	11.4	31.9*	-2.3	41.9	-41.9	-3.3	-0.8
CC(=O)c1nc2ccccc2n1S(=O)(=O)c1ccc(C)cc1	-0.8	5.6	-2.9	-5.3	5.3	1.0	·
CC(=O)c1ccc(OCC(=O)Nc2ccccc2C(=O)NC2CC2)cc1	-1.0	30.3*	-1.2	-9.5	9.5	1.1	0.2
Cc1cc(NC(=O)c2cncc(Br)c2)ccc1NC(=O)c1cc2ccccc2o1	-3.0	57.6*	0.2	96.6*	-96.6	1.6	-0.1
Cc1cc(SCC(=O)N/N=C/c2cccnc2)nc2c(C)cccc12	4.5	67.2*	-1.6	21.6	-21.6	0.3	-9.1
CCc1nnc2n1N=C(c1ccc(-c3cc(Cl)ccc3Cl)o1)CS2	2.2	29.6*	0.3	31.6	-31.6	-0.1	-1.0
O=C(Nc1cccc2c1CCCC2)C1CCCN(S(=O)(=O)c2cccc3nonc23)C1 (stereo unspecified)	-1.4	24.3*	1.6	18.3	-18.3	-0.2	4.2
CC(=O)c1cccc(N(C(=O)Cn2nnc3ccccc32)C(C(=O)NC2CCCCC2)c2cn(C)nc2C)c1 (stereo unspecified)	-2.0	-1.0	·	-0.9	0.9	3.4	·
CCOc1ccc(S(=O)(=O)Nc2nc3ccccc3nc2-n2ccc(=NC(=O)c3cccs3)cc2)cc1	-1.5	39.6*	-0.1	17.7	-17.7	0.4	6.5
COC(=O)C(=O)C1CCc2c(Cl)cc(OC)c(OC)c2C1=O (stereo unspecified)	12.8	-4.9	·	5.4	-5.4	-0.5	·
Cc1cccc(OCC(=O)N2CCc3ccccc3C2)c1C	·	·	-2.8	·	·	·	·
SMILES	DYRK1A inh	dFosB act-1	NSD2 inh	SR-BI HDL uptake	SR-BI uptake up	CDK5 p35 inh	dFosB act-2
Cc1c(O)ccc2c(CN3CCN(C/C=C/c4ccccc4)CC3)cc(=O)oc12	-2.8	18.2*	0.0	8.5	-8.5	-0.1	7.3
COc1ccc(NC(=O)Nc2ccccc2F)cc1Cl	-2.4	22.1*	0.4	1.8	-1.8	0.0	2.3
COc1ccc(S(=O)(=O)N2CCCCCC2)cc1N	4.8	-1.8	23.3	-18.6	18.6	4.1	·
CN(C)CCNC(=O)c1ccccc1-c1cc2ccccc2c(=O)o1	-1.6	-8.5	5.9	-7.2	7.2	0.4	·
O=C(Nc1ccc(Oc2ccc3c(c2)C(=O)N(c2ccc(O)cc2)C3=O)cc1)c1cccs1	-6.0	61.4*	1.7	16.2	-16.2	-0.6	-3.6
CCN(C(=O)CSc1n[nH]c(-c2ccccc2)n1)c1c(N)n(Cc2ccccc2)c(=O)[nH]c1=O	7.5	-5.3	-0.5	-7.9	7.9	0.7	·
O=C(N/N=C/c1ccc(OC(=O)c2cccs2)cc1)c1cccc(F)c1	-2.8	61.3*	11.7	-1.4	1.4	-4.0	-0.3
Clc1ccc(Cn2cc(/C=N/n3cnnc3)c3ccccc32)c(Cl)c1	-1.7	24.7*	25.3	36.3	-36.3	-1.3	3.4
Cc1ccc(-c2nnc(SCC(=O)Nc3sc(C)c(C)c3C#N)n2C)cc1	16.5	100.2*	-1.4	-2.8	2.8	-0.9	1.9
O=C(N=Nc1c(O)[nH]c2ccccc12)c1cccc(S(=O)(=O)N2CCCCC2)c1	-2.5	0.0	4.6	-37.1	37.1	-0.9	·
COc1ccc(NC(=O)CSc2nc(C)cc(=O)[nH]2)cc1OC	·	·	5.7	·	·	·	·
Cc1ccc(C2=NS(=O)(=O)N(C)C(C(=O)N3CCCCC3)=C2)cc1	-1.3	0.6	·	4.9	-4.9	-1.1	·
Cc1ccc(CNC(=O)c2ccc(NC(=O)CCS(=O)(=O)c3cccs3)cc2)cc1	-0.6	20.5*	1.4	13.9	-13.9	-0.1	3.2
Cc1ccc(-c2nnn(CC(=O)Nc3ccc(S(=O)(=O)N4CCC(C)CC4)cc3)n2)cc1	4.6	68.4*	-1.4	-12.8	12.8	-3.9	6.8
CC1(C)C(=O)OC(c2cccn2-c2ccc([N+](=O)[O-])cc2)C2(CCCCC2)C1=O (stereo unspecified)	-1.0	-3.2	1.5	10.3	-10.3	-1.0	·
CCOC(=O)N1CCC(NC(=O)c2cc3c(=O)n(C)c4ccccc4c3n2C)CC1	7.0	-4.5	·	51.5	-51.5	2.2	·
O=C(NCc1ccc(F)c(F)c1)C1CCC(CNS(=O)(=O)c2cccc3cccnc23)CC1 (stereo unspecified)	·	·	-1.8	·	·	·	·
